The text below walks through data of ChEMBL document CHEMBL1139934, “Synthesis and biological activity of imidazopyridine anticoccidial agents: part I” (Eur J Med Chem, 2007).

In test [1] the test system is Eimeria maxima. In words: Anticococcidal activity against Eimeria maxima in Chick assessed as reduction in oocyte at 25 ppm relative to control. Details: scale not given: the % may be the effect or the level left. Type of test: functional. In short, it runs like this:
(§1)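 Expanded Mini-Assay Coccidiosis (ExMAC) in chickens infected with E. tenella, E. acervulina, E. mitis and E. maxima. Compound given in the feed at the stated ppm. Efficacy for each species is scored 0 to 4 from the percent oocyst reduction relative to an untreated control. Where a compound was tested more than once, all values are reported.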

Test [2] addresses cGMP-dependent protein kinase (Eimeria tenella, UniProt Q8MMZ8). In words: Inhibition of Eimeria tenella cGMP-dependent protein kinase by Ten_K assay. The essentials: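 Ten_K (Tenella Kinase) assay measuring inhibition of E. tenella PKG enzyme activity. Result expressed as the concentration giving 50% inhibition (IC50, nM). Where a compound was tested more than once, all values are reported.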

Test [3] deals with Eimeria mitis. In words: Anticococcidal activity against Eimeria mitis in Chick assessed as reduction in oocyte at 25 ppm relative to control. Type of test: functional. Also on record: scale not given: the % may be the effect or the level left. In short, it runs like this:
as §1

The test system of test [4] is Eimeria acervulina. Nature of the test: Anticococcidal activity against Eimeria acervulina in Chick assessed as reduction in oocyte at 25 ppm relative to control. Details: scale not given: the % may be the effect or the level left. Type of test: functional. In short, it runs like this:
as §1

Test [5] deals with Eimeria tenella. Nature of the test: Anticococcidal activity against Eimeria tenella in Chick assessed as reduction in oocyte at 25 ppm relative to control. Type of test: functional. Also on record: scale not given: the % may be the effect or the level left. The essentials:
as §1

The subject of test [6] is Eimeria acervulina. Nature of the test: Anticococcidal activity against Eimeria acervulina in Chick assessed as reduction in oocyte at 12.5 ppm relative to control. Type of test: functional. Also on record: scale not given: the % may be the effect or the level left. The essentials:
as §1

Test [7] relates to Eimeria mitis. In words: Anticococcidal activity against Eimeria mitis in Chick assessed as reduction in oocyte at 12.5 ppm relative to control. The class given is functional. Details: scale not given: the % may be the effect or the level left. The essentials: as §1
Test [8] has as its system Eimeria acervulina. In words: Anticococcidal activity against Eimeria acervulina in Chick assessed as reduction in oocyte at 6.25 ppm relative to control. The class given is functional. Also on record: scale not given: the % may be the effect or the level left. In short, it runs like this: as §1
Test [9] has as its system Eimeria tenella. Nature of the test: Anticococcidal activity against Eimeria tenella in Chick assessed as reduction in oocyte at 12.5 ppm relative to control. The class given is functional. Details: scale not given: the % may be the effect or the level left. The essentials:
as §1

In test [10] the test system is Eimeria mitis. Nature of the test: Anticococcidal activity against Eimeria mitis in Chick assessed as reduction in oocyte at 6.25 ppm relative to control. The class given is functional. Details: scale not given: the % may be the effect or the level left. The essentials: as §1
Test [11] relates to Eimeria tenella. In words: Anticococcidal activity against Eimeria tenella in Chick assessed as reduction in oocyte at 6.25 ppm relative to control. The class given is functional. Also on record: scale not given: the % may be the effect or the level left. The essentials:
as §1

Test [12] relates to Eimeria maxima. In words: Anticococcidal activity against Eimeria maxima in Chick assessed as reduction in oocyte at 12.5 ppm relative to control. The class given is functional. Also on record: scale not given: the % may be the effect or the level left. In short, it runs like this: as §1

Chain of cGMP-dependent protein kinase (Q8MMZ8 whole entry): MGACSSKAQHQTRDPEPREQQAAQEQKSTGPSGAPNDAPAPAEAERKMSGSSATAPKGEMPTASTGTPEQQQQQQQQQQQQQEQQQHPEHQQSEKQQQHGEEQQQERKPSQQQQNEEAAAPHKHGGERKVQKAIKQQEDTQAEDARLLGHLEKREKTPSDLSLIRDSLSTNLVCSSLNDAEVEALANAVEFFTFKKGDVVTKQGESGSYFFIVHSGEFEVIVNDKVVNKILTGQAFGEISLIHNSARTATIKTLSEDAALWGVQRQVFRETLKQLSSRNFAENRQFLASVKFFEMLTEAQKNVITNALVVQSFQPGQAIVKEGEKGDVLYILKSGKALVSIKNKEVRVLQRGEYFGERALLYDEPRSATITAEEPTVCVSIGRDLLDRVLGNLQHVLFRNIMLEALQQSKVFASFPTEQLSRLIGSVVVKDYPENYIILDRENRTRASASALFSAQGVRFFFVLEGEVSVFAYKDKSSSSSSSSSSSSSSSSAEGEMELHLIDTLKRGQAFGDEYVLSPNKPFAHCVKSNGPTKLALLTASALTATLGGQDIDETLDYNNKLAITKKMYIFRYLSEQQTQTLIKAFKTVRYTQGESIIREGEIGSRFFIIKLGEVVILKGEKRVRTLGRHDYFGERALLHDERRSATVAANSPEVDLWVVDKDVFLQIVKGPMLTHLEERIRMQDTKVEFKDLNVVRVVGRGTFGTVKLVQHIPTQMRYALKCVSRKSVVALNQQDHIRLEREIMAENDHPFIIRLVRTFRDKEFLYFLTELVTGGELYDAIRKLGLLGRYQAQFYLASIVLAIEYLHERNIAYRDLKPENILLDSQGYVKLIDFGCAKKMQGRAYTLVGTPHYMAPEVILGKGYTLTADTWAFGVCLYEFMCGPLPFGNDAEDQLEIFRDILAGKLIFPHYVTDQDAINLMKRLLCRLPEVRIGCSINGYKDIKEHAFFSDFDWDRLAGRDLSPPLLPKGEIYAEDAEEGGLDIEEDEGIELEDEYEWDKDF

A word on the IC50: it is the concentration needed to halve the response being measured. In the case of `CN(C)Cc1ccn2c(-c3ccnc(NCc4ccc(F)c(F)c4)n3)c(-c3ccc(F)cc3)nc2c1`, the Activity in the test on Eimeria maxima [1], in the test with Eimeria mitis [3], in the test on Eimeria acervulina [4] and in the test on Eimeria tenella [5] was less than 50% each time. Half-maximal inhibition in [2] (IC50) required 0.06 nM.
`CN(C)Cc1ccn2c(-c3ccnc(N)n3)c(-c3ccc(F)cc3F)nc2c1` returned an IC50 in test [2] of 0.1 nM. Besides, the Activity came out at 80% with Eimeria mitis [3]; 100% with Eimeria acervulina [6]; 80% with Eimeria mitis [7]; 100% in the test on Eimeria acervulina [8]; 100% in the test with Eimeria tenella [9]; 100% in the test with Eimeria acervulina [4]. Moreover, the Activity with Eimeria tenella [5] is on record as 80%; with Eimeria mitis [10] it was 50%; with Eimeria tenella [11] it was 80%.
Regarding `CN(C)Cc1ccn2c(-c3ccnc(N)n3)c(-c3ccc(F)c(Br)c3)nc2c1`, the Activity was 80% in the test with Eimeria maxima [1], less than 50% with Eimeria mitis [3], 80% in the test on Eimeria acervulina [4] and 80% in the test on Eimeria tenella [5]. In addition, in test [2], the IC50 amounted to 0.16 nM.
In turn, `CN(C)Cc1ccn2c(-c3ccnc(NC(=O)NC(C)(C)C)n3)c(-c3ccc(F)cc3)nc2c1` came in with an IC50 in [2] of 4.39 nM. Besides, the Activity with Eimeria maxima [12], in the test with Eimeria acervulina [6], in the test on Eimeria mitis [7] and in the test with Eimeria tenella [9] was 80% throughout.
In the case of `CN(C)Cc1ccn2c(-c3ccnc(NCc4cccc(Cl)c4)n3)c(-c3ccc(F)cc3)nc2c1`, the Activity with Eimeria maxima [1] is listed as 80%; in the test on Eimeria mitis [3], less than 50%; in the test on Eimeria acervulina [4], less than 50%; with Eimeria tenella [5] it was less than 50%. In [2], it took 0.18 nM to reach half-maximal inhibition (IC50).
Regarding `CN(C)Cc1ccn2c(-c3ccnc(NS(=O)(=O)c4ccccc4)n3)c(-c3ccc(F)cc3)nc2c1`, the Activity with Eimeria maxima [1], with Eimeria mitis [3], with Eimeria acervulina [4] and in the test with Eimeria tenella [5] was less than 50% in each case. Further, the IC50 in test [2] is 0.25 nM.
For `CN(C)Cc1ccn2c(-c3ccnc(N)n3)c(-c3ccc(Cl)cc3)nc2c1`, inhibition in test [2] was half-maximal at 0.41 nM (IC50). Moreover, the Activity in the test with Eimeria mitis [3] is reported as 50%; with Eimeria acervulina [6], less than 50%; in the test on Eimeria mitis [7], less than 50%; in the test on Eimeria tenella [9], less than 50%; with Eimeria acervulina [4], 50%; in the test on Eimeria tenella [5], 80%.
Take `CN(C)Cc1ccn2c(-c3ccnc(NCc4cccc(F)c4F)n3)c(-c3ccc(F)cc3)nc2c1`: the Activity in the test on Eimeria maxima [1], in the test with Eimeria mitis [3], in the test on Eimeria acervulina [4] and in the test on Eimeria tenella [5] was less than 50% each time. This compound also yielded a concentration for half-maximal inhibition (IC50) in test [2] of 0.12 nM.
Consider `CCCCCCNc1nccc(-c2c(-c3ccc(F)cc3)nc3cc(CN(C)C)ccn23)n1`, for which the Activity in the test with Eimeria maxima [1] is reported as less than 50%; in the test on Eimeria mitis [3], less than 50%; in the test with Eimeria acervulina [4], less than 50%; in the test on Eimeria tenella [5] it was 80%. For the same compound, in test [2], half-maximal inhibition (IC50) was put at 0.13 nM.
For the compound `CN(C)Cc1ccn2c(-c3nc(N)ncc3Br)c(-c3ccc(F)cc3)nc2c1`, the Activity is recorded as 50% in the test with Eimeria maxima [1], less than 50% in the test with Eimeria mitis [3], less than 50% in the test on Eimeria acervulina [4] and 50% in the test with Eimeria tenella [5]. The IC50 in test [2] was 5.8 nM.
Regarding `CN(C)Cc1ccn2c(-c3ccnc(NCc4cc(F)ccc4F)n3)c(-c3ccc(F)cc3)nc2c1`, the Activity was 80% in the test with Eimeria maxima [1], less than 50% in the test with Eimeria mitis [3], less than 50% in the test with Eimeria acervulina [4] and less than 50% with Eimeria tenella [5]. Inhibition in [2] was half-maximal at 0.026 nM (IC50).
As for `CN(C)Cc1ccn2c(-c3ccnc(NCc4ccccc4Cl)n3)c(-c3ccc(F)cc3)nc2c1`, the Activity with Eimeria maxima [1] is given as 80%; with Eimeria mitis [3], less than 50%; in the test with Eimeria acervulina [4], less than 50%; in the test on Eimeria tenella [5], 50%. Besides, in test [2], the IC50 stood at 0.056 nM.
For the compound `CN(C)Cc1ccn2c(-c3nc(N)ncc3C#N)c(-c3ccc(F)cc3)nc2c1`, the Activity in the test on Eimeria maxima [1], in the test with Eimeria mitis [3], in the test with Eimeria acervulina [4] and with Eimeria tenella [5] was less than 50% throughout. In [2], this compound had an IC50 of 1.6 nM.
Regarding `CCCCCNc1nccc(-c2c(-c3ccc(F)cc3)nc3cc(CN(C)C)ccn23)n1`, the Activity is 80% in the test with Eimeria maxima [1], 50% in the test on Eimeria mitis [3], 80% in the test on Eimeria acervulina [4] and less than 50% in the test with Eimeria tenella [5]. Further, the IC50 in test [2] was 0.1 nM.
Consider `Cc1ccccc1CNc1nccc(-c2c(-c3ccc(F)cc3)nc3cc(CN(C)C)ccn23)n1`, for which the Activity in the test with Eimeria maxima [1] is listed as 50%; in the test on Eimeria mitis [3], less than 50%; in the test with Eimeria acervulina [4], less than 50%; in the test on Eimeria tenella [5], less than 50%. The compound also displayed an IC50 in [2] of 0.08 nM.
Turning to `CCCNc1nccc(-c2c(-c3ccc(F)cc3)nc3cc(CN(C)C)ccn23)n1`, the Activity in the test with Eimeria maxima [12], in the test on Eimeria acervulina [6], in the test with Eimeria mitis [7] and with Eimeria tenella [9] was 80% throughout.
On to `CN(C)Cc1ccn2c(-c3ccnc(Nc4ccccn4)n3)c(-c3ccc(F)cc3)nc2c1`, for which the Activity is on record as 80% in the test with Eimeria maxima [1]; 80% in the test on Eimeria mitis [3]; 50% with Eimeria maxima [12]; less than 50% in the test on Eimeria acervulina [6]; 80% with Eimeria mitis [7]; 80% with Eimeria tenella [9]. Also, the Activity was less than 50% in the test with Eimeria acervulina [4] and 80% in the test on Eimeria tenella [5]. In [2], this compound returned an IC50 of 0.4 nM.
As to `CN(C)Cc1ccn2c(-c3ccnc(NCc4ccc(F)cc4)n3)c(-c3ccc(F)cc3)nc2c1`, the Activity is reported as 80% with Eimeria maxima [1]; 80% in the test with Eimeria mitis [3]; less than 50% in the test on Eimeria maxima [12]; less than 50% in the test on Eimeria acervulina [6]; less than 50% in the test on Eimeria mitis [7]; less than 50% in the test with Eimeria tenella [9]. Also, the Activity in the test with Eimeria acervulina [4] and in the test on Eimeria tenella [5] was 80% in each case. This compound showed an IC50 in [2] of 0.066 nM.
For the compound `CN(C)Cc1ccn2c(-c3ccnc(NCc4ccc(Cl)cc4)n3)c(-c3ccc(F)cc3)nc2c1`, the Activity in the test on Eimeria maxima [1], with Eimeria mitis [3], in the test with Eimeria acervulina [4] and in the test with Eimeria tenella [5] was less than 50% each time. The same compound returned an IC50 in test [2] of 0.24 nM.
Compound `Cc1cc(-c2nc3cc(CN(C)C)ccn3c2-c2ccnc(N)n2)ccc1F` showed an IC50 in test [2] of 0.23 nM. The Activity in the test with Eimeria mitis [3], with Eimeria acervulina [6], with Eimeria mitis [7], in the test with Eimeria acervulina [8], with Eimeria tenella [9] and with Eimeria acervulina [4] was 80% in each case. The Activity in the test on Eimeria tenella [5], in the test on Eimeria mitis [10] and in the test on Eimeria tenella [11] was 80% throughout.
As to `Cc1cccc(CNc2nccc(-c3c(-c4ccc(F)cc4)nc4cc(CN(C)C)ccn34)n2)c1`, the Activity with Eimeria maxima [1] is less than 50%; with Eimeria mitis [3] it was less than 50%; in the test on Eimeria acervulina [4], less than 50%; with Eimeria tenella [5], 80%. This compound also had an IC50 in test [2] of 0.083 nM.
As for `CN(C)Cc1ccn2c(-c3ccnc(NCc4cc(F)cc(F)c4)n3)c(-c3ccc(F)cc3)nc2c1`, the Activity with Eimeria maxima [1] was 80%; in the test with Eimeria mitis [3], less than 50%; in the test with Eimeria maxima [12] it was less than 50%; with Eimeria acervulina [6], less than 50%; in the test on Eimeria mitis [7], less than 50%; in the test with Eimeria tenella [9] it was less than 50%. Moreover, the Activity in the test with Eimeria acervulina [4] and with Eimeria tenella [5] was 80% throughout. The IC50 in [2] was determined as 0.11 nM.
In the case of `Cc1ccc(CNc2nccc(-c3c(-c4ccc(F)cc4)nc4cc(CN(C)C)ccn34)n2)cc1`, the Activity in the test on Eimeria maxima [1] is 80%; in the test with Eimeria mitis [3], less than 50%; with Eimeria acervulina [4], 50%; with Eimeria tenella [5], less than 50%. Besides, the IC50 in [2] amounted to 0.121 nM.
For `COCCCNc1nccc(-c2c(-c3ccc(F)cc3)nc3cc(CN(C)C)ccn23)n1`, the Activity is on record as 50% with Eimeria maxima [1], less than 50% with Eimeria mitis [3], 80% in the test with Eimeria acervulina [4] and 80% in the test with Eimeria tenella [5]. Besides, the IC50 in test [2] amounted to 0.25 nM.
For the compound `CN(C)Cc1ccn2c(-c3ccnc(NCc4ccc(F)cc4F)n3)c(-c3ccc(F)cc3)nc2c1`, the Activity with Eimeria maxima [1] was 80%; in the test on Eimeria mitis [3], less than 50%; in the test on Eimeria acervulina [4], less than 50%; with Eimeria tenella [5], less than 50%. Also, the IC50 in test [2] came out at 0.15 nM.
`CN(C)Cc1ccn2c(-c3ccnc(NCc4ccccc4F)n3)c(-c3ccc(F)cc3)nc2c1`: the Activity is 80% in the test with Eimeria maxima [1], 80% in the test on Eimeria mitis [3], less than 50% with Eimeria acervulina [4] and 80% in the test with Eimeria tenella [5]. In addition, in [2], the IC50 worked out at 0.087 nM.
As for `COC(=O)Nc1nccc(-c2c(-c3ccc(F)cc3)nc3cc(CN(C)C)ccn23)n1`, the Activity in the test with Eimeria maxima [1] was 80%; in the test with Eimeria mitis [3], less than 50%; with Eimeria maxima [12] it was 80%; with Eimeria acervulina [6] it was 80%; in the test with Eimeria mitis [7], less than 50%; with Eimeria tenella [9], 80%. Moreover, the Activity in the test with Eimeria acervulina [4] and in the test on Eimeria tenella [5] was 80% throughout. This compound registered an IC50 in test [2] of 0.45 nM.
